Reference: PMC4409786 (Cancer discovery, 2014)
Where a name gives a salt, the structure may show the parent alone.

How the values were obtained:
hepsin = hepsin (Homo sapiens, UniProt P05981); experiment: Hepsin protease inhibition with optimal peptide substrate; type: biochemical
In short: (§1)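 Each enzyme is assayed with its optimal peptide substrate, and substrate concentrations are determined after 30 minutes.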

matriptase = biological target: T1, matriptase (Homo sapiens, UniProt Q9Y5Y6); experiment: Matriptase protease inhibition with optimal peptide substrate; type: biochemical
T1 sequence (Q9Y5Y6 1-855): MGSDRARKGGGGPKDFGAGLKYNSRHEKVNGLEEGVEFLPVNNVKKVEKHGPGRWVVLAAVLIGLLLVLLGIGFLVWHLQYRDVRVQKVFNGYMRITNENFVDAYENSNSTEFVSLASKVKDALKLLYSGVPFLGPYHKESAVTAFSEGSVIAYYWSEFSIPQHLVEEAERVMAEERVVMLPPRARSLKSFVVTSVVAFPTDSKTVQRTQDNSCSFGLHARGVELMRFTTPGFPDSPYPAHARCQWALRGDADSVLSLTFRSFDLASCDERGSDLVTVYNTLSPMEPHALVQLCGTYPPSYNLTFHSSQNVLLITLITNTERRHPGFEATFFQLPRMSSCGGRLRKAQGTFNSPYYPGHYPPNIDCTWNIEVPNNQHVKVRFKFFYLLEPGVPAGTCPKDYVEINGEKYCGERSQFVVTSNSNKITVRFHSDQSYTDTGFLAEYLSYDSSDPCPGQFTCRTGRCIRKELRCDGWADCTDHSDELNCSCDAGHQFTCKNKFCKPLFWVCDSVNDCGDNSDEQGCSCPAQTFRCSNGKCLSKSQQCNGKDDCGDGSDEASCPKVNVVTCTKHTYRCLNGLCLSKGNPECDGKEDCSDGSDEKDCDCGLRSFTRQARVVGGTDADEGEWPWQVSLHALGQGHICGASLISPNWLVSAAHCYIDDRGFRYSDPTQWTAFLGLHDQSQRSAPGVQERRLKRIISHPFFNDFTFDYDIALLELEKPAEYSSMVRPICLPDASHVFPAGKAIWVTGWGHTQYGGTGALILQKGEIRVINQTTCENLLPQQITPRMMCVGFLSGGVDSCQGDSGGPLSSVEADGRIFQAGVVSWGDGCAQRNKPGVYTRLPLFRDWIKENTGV
In short: as §1

trypsin = experiment: Trypsin inhibition; type: biochemical; details: read-out: IC50 for trypsin
thrombin = thrombin (Homo sapiens, UniProt P00734); experiment: Thrombin inhibition; type: biochemical
LNCaP cells [1] = experiment: In vitro cell toxicity, LNCaP; type: cell-based; details: 48-hour, 0μM to 250μM
DU145 cells [2] = experiment: In vitro cell toxicity, DU145; type: cell-based; details: DU145, 48-hour, 0μM to 250μM
PC3 cells = experiment: In vitro cell toxicity, PC3; type: cell-based; details: PC3, 48-hour, 0μM to 250μM
HepG2 cells = experiment: In vitro cell toxicity, HepG2; type: cell-based; details: HepG2, 48-hour, 0μM to 250μM
DU145^TMPRSS2 cells = experiment: Matrigel invasion assay, HGF-promoted; type: cell-based; details: DU145^TMPRSS2, p<0.01
In short: (§2)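 TMPRSS2 coding sequence is cloned and transfected into DU145 or PC3 cells, and stable lines are selected with antibiotic; vector-transfected cells are the controls. Invasion through Matrigel is measured with a commercial 96-well invasion kit, under standard culture (serum) conditions or with added HGF, alongside serum-free medium.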

PC-3^TMPRSS2 cells = experiment: Matrigel invasion assay, HGF-promoted; type: cell-based; details: PC-3^TMPRSS2, p<0.01
In short: as §2

LNCaP cells [3] = experiment: HGF-induced invasion assay; type: cell-based; details: natively express TMPRSS2, p<0.01
In short: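 Invasion through basement-membrane matrix, measured with a commercial 96-well invasion kit. LNCaP cells are exposed to exogenous paracrine-acting HGF and compared with serum-free medium.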

C4-2B cells = experiment: HGF-induced invasion assay; type: cell-based; details: natively express TMPRSS2, p<0.01
TRAMP mice = experiment: In vivo treatment of TRAMP mice: primary tumor and spontaneous metastasis; set-up: species or system mouse; details: 30mg/kg intraperitoneal three times per week, p=0.04 versus vehicle
DU145 cells [4] = experiment: DU145 invasion with prostate fibroblast conditioned medium and TMPRSS2; type: cell-based
prostate bone metastasis = details: human clinical trials ref 42; cited from earlier work

Sequence of hepsin (P05981 whole entry): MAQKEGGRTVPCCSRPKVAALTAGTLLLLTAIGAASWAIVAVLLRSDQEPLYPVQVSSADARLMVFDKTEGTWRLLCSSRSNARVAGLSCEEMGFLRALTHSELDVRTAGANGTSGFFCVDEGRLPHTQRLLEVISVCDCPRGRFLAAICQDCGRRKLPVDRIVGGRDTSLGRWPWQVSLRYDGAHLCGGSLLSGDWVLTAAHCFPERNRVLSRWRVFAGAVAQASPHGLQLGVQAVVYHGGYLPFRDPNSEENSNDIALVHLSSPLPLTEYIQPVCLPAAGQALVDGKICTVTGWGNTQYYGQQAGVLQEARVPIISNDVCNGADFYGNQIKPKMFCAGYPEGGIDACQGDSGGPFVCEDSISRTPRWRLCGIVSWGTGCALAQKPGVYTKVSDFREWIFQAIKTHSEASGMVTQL

## CN(Cc1cc(Br)cc(Br)c1N)C1CCCCC1 [BHH, bromhexine hydrochloride]
hepsin
  IC50: 35 µM
matriptase
  IC50: 58 µM
trypsin
  IC50: > 100 µM
thrombin
  IC50: > 100 µM
LNCaP cells [1]
  toxicity: No significant toxicity
DU145 cells [2]
  toxicity: No significant toxicity
PC3 cells
  toxicity: No significant toxicity
HepG2 cells
  toxicity: No significant toxicity
DU145^TMPRSS2 cells
  migration and invasion phenotypes promoted by HGF: significantly reduced
PC-3^TMPRSS2 cells
  migration and invasion phenotypes promoted by HGF: significantly reduced
LNCaP cells [3]
  HGF-induced invasion: significantly attenuated
C4-2B cells
  HGF-induced invasion: significantly attenuated
TRAMP mice
  incidence of distant metastasis to lung and liver sites: 20%

## Cc1[nH]c(/C=C2\C(=O)Nc3ccc(S(=O)(=O)N(C)c4cccc(Cl)c4)cc32)c(C)c1C(=O)N1CCN(C)CC1 [SU11274]
DU145 cells [4]
  increase of cellular invasion by fibroblast conditioned medium and TMPRSS2: abolished

## COc1cc2nccc(Oc3ccc(NC(=O)C4(C(=O)Nc5ccc(F)cc5)CC4)cc3)c2cc1OC [cabozantinib]
Prostate bone metastasis
  prostate bone metastasis response: Striking regressions
